Results reported in ChEMBL document CHEMBL1132244, “Benzodiazepine receptor ligands. 4. Synthesis and pharmacological evaluation of 3-heteroaryl-8-chloropyrazolo[5,1-c][1,2,4] benzotriazine 5-oxides” (J Med Chem, 1999).
pKi: −log10 of the molar value.

Key:
[1] = biological target: T1, GABA-A receptor; anion channel (Bos taurus) (UniProt P10063+P08220+P20237+P08219+P10064+P22300); assay: Percentage inhibition of [3H]Ro-151788 binding to GABA-A benzodiazepine receptor in bovine brain membrane at 10 uM; assay type: cell membranes
Procedure, shortened: (§1)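 Washed bovine cerebral cortex membranes, with endogenous GABA removed by Triton X-100/37 °C washes, incubated with ~0.2 nM [3H]Ro15-1788 (Kd 0.60 nM) in 50 mM Tris-citrate pH 7.4 for 90 min at 0 °C, then filtered. Nonspecific binding defined with 10 μM diazepam. Screening at 10 μM; Ki from IC50 by Cheng–Prusoff; five determinations, mean ± SEM.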

Mus musculus [2] = assay: Antianxiety activity was measured based on light/dark box thus calculated no of crosses of mice at 100 mg/kg dose Flumazenil and 1 mg/kg Diazepam; assay type: functional
Mus musculus [3] = assay: Muscle relaxant effect measured by rotarod test at 100 mg/kg dose Flumazenil and 0.3 mg/kg Diazepam; assay type: functional
Mus musculus [4] = assay: Antianxiety activity was measured based on light/dark box thus calculated % time in light of mice at 100 mg/kg dose Flumazenil and 1 mg/kg Diazepam; assay type: functional
Mus musculus [5] = assay: Anticonvulsant activity against PTZ induced atacks at 100 mg/kg dose Flumazenil and 0.3 mg/kg Diazepam; assay type: functional
Procedure, shortened: (§2)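 Male Swiss-Webster mice (22–26 g) received drug in 1% CMC (10 mL/kg) 30 min before the test, or flumazenil 40 min before. Pentylenetetrazole was then given at 75 mg/kg sc, and generalized tonic-clonic seizures were scored over the following 30 min. The incidence of non-convulsing mice was analysed by χ² test.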

[6] = biological target: GABA-A receptor; anion channel; assay: Displacement of [3H]Ro-151788 from GABA-A benzodiazepine receptor of bovine brain membranes; assay type: cell membranes, Bos taurus; procedure, shortened: as §1
[7] = biological target: T1, GABA-A receptor; anion channel (Bos taurus); assay: The GABA ratio (GR) = IC50 compound + 10 uM GABA, performed in five independent experiments was calculated for the compound.; assay type: protein-complex assay
Procedure, shortened: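 [3H]Ro15-1788 displacement from GABA-depleted bovine cortex membranes (0.2 nM ligand, 90 min, 0 °C, Tris-citrate pH 7.4). IC50 measured without and with 10 μM GABA and the ratio taken; five independent experiments.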

Mus musculus [8] = assay: Anticonvulsant activity against PTZ induced attacks at 30 mg/kg dose 13d and 100 mg/kg Flumazenil; assay type: functional; procedure, shortened: as §2
Mus musculus [9] = assay: Muscle relaxant effect measured by rotarod test at 30 mg/kg dose 13d and 100 mg/kg Flumazenil; assay type: functional
Mus musculus [10] = organism: Mus musculus; assay: Anticonvulsant activity against PTZ induced atacks; assay type: functional; procedure, shortened: as §2
Mus musculus [11] = organism: Mus musculus; assay: Antianxiety activity was measured based on light/dark box thus calculated no of crosses of mice; assay type: functional
Mus musculus [12] = organism: Mus musculus; assay: Muscle relaxant effect measured by rotarod test; assay type: functional
Mus musculus [13] = organism: Mus musculus; assay: Antianxiety activity was measured based on light/dark box thus calculated % time in light of mice; assay type: functional
Mus musculus [14] = assay: The antianxiety activity for the compound at a dose of 0.3 mg/kg was evaluated as number of crosses by mice in the light/dark box experiment. p<0.05; assay type: functional
Mus musculus [15] = assay: The antianxiety activity for the compound at a dose of 1 mg/kg was evaluated as number of crosses by mice in the light/dark box experiment.; assay type: functional
Mus musculus [16] = assay: The antianxiety activity for the compound at a dose of 3 mg/kg was evaluated as number of crosses by mice in the light/dark box experiment.; assay type: functional
Mus musculus [17] = assay: Muscle relaxant effect measured by rotarod test at 0.1 mg/Kg dose in mice; assay type: functional
Mus musculus [18] = assay: Muscle relaxant effect measured by rotarod test at 0.3 mg/Kg dose in mice; assay type: functional
Mus musculus [19] = assay: Muscle relaxant effect measured by rotarod test at 1 mg/Kg dose in mice; assay type: functional
Mus musculus [20] = assay: Muscle relaxant effect measured by rotarod test at 3 mg/Kg dose in mice; assay type: functional
Mus musculus [21] = assay: The percentage time in light by the animals was calculated for the compound at a dose of 0.3 mg/kg in the light/dark box experiment.; assay type: functional
Mus musculus [22] = assay: The percentage time in light by the animals was calculated for the compound at a dose of 1 mg/kg in the light/dark box experiment*** indicates P<0.001.; assay type: functional
Mus musculus [23] = assay: The percentage time in light by the animals was calculated for the compound at a dose of 3 mg/kg in the light/dark box experiment.; assay type: functional
Mus musculus [24] = assay: (§3) Anticonvulsant activity against MES-induced hindlimb extension at 100 mg/kg dose; assay type: functional
Mus musculus [25] = assay: (§4) Anticonvulsant activity against MES-induced hindlimb extension at 30 mg/kg dose; assay type: functional
Mus musculus [26] = assay: (§5) Anticonvulsant activity against MES-induced hindlimb extension at 300 mg/kg dose; assay type: functional
Mus musculus [27] = assay: Antianxiety activity was measured based on light/dark box thus calculated no of crosses of mice at 100 mg/kg dose; assay type: functional
Procedure, shortened: (§6)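 Male Swiss-Webster mice, 22–26 g, dosed orally with drug or 1% CMC vehicle (10 mL/kg), placed 30 min later in the centre of the lit side of a two-compartment light/dark box (60-W bulb 400 mm above the white floor). Time in the lit side and number of crossings counted over 5 min. Student's t-test.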

Mus musculus [28] = assay: Antianxiety activity was measured based on light/dark box thus calculated no of crosses of mice at 3 mg/kg dose; assay type: functional; procedure, shortened: as §6
Mus musculus [29] = assay: Antianxiety activity was measured based on light/dark box thus calculated no of crosses of mice at 30 mg/kg dose; assay type: functional; procedure, shortened: as §6
Mus musculus [30] = assay: as §3; assay type: organism-based; design: dose 100 mg/kg; settings: in vivo
Procedure, shortened: (§7)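 Male Swiss-Webster mice (22–26 g) received drug in 1% CMC (10 mL/kg) 30 min before maximal electroshock through transcorneal electrodes (40 mA, 50 Hz, 0.2 s). The end point was tonic hindlimb extension, and lethality was also noted. The incidence of non-convulsing mice was analysed by χ² test.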

Mus musculus [31] = assay: Muscle relaxant effect measured by rotarod test at 100 mg/Kg dose in mice; assay type: functional
Procedure, shortened: (§8)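 Motor coordination on the rota rod in male Swiss-Webster mice (22–26 g) after oral dosing in 1% CMC (10 mL/kg), tested 30 min post-dose. Student's t-test.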

Mus musculus [32] = assay: as §4; assay type: ADME, organism-based; design: dose 30 mg/kg; settings: in vivo; procedure, shortened: as §7
Mus musculus [33] = assay: as §5; assay type: ADME, organism-based; design: dose 300 mg/kg; settings: in vivo; procedure, shortened: as §7
Mus musculus [34] = assay: Muscle relaxant effect measured by rotarod test at 30 mg/Kg dose in mice; assay type: functional; procedure, shortened: as §8
Mus musculus [35] = assay: Muscle relaxant effect measured by rotarod test at 300 mg/Kg dose in mice; assay type: functional; procedure, shortened: as §8
Mus musculus [36] = assay: Antianxiety activity was measured based on light/dark box thus calculated % time in light of mice at 100 mg/kg dose; assay type: functional; procedure, shortened: as §6
Mus musculus [37] = assay: Antianxiety activity was measured based on light/dark box thus calculated % time in light of mice at 3 mg/kg dose; assay type: functional; procedure, shortened: as §6
Mus musculus [38] = assay: Anticonvulsant activity against PTZ induced atacks at 100 mg/kg dose; assay type: functional
Mus musculus [39] = assay: Anticonvulsant activity against PTZ induced atacks at 300 mg/kg dose; assay type: functional
Mus musculus [40] = assay: Antianxiety activity was measured based on light/dark box thus calculated % time in light of mice at 10 mg/kg dose; assay type: functional; procedure, shortened: as §6
Mus musculus [41] = assay: Antianxiety activity was measured based on light/dark box thus calculated % time in light of mice at 30 mg/kg dose; assay type: functional; procedure, shortened: as §6
Mus musculus [42] = assay: Anticonvulsant activity against PTZ induced atacks at 30 mg/kg dose; assay type: functional
Mus musculus [43] = assay: Antianxiety activity was measured based on light/dark box thus calculated no of crosses of mice at 10 mg/kg dose; assay type: functional; procedure, shortened: as §6

## Cn1cnc(-c2cnn3c2n[n+]([O-])c2ccc(Cl)cc23)n1
[1]
  inhibition: 0%

## CN(C)/C=N/C(=O)c1cnn2c1n[n+]([O-])c1ccc(Cl)cc12
[1]
  inhibition: 48.9%

## CCOC(=O)c1ncn2c1CN(C)C(=O)c1cc(F)ccc1-2.CN1C(=O)CN=C(c2ccccc2)c2cc(Cl)ccc21
Mus musculus [2]
  No. of crosses: 18.6
Mus musculus [3]
  No. of falls: 0.46
Mus musculus [4]
  Time in flight: 104.1%
Mus musculus [5]
  Atttacks: 14.2%

## O=CNC(=O)c1cnn2c1n[n+]([O-])c1ccc(Cl)cc12
[6]
  pKi: 6.07
[1]
  inhibition: 85.5%
[7]
  Ratio: 2.07

## CCOC(=O)c1ncn2c1CN(C)C(=O)c1cc(F)ccc1-2.[O-][n+]1nc2c(-c3ccsc3)cnn2c2cc(Cl)ccc21
Mus musculus [8]
  Attacks: 36.4%
Mus musculus [9]
  No. of falls: 0.64

## CCOC(=O)c1ncn2c1CN(C)C(=O)c1cc(F)ccc1-2 [FLUMAZENIL]
Mus musculus [10]
  Attacks: 0%
Mus musculus [11]
  No. of crosses: 15.2
Mus musculus [12]
  No. of falls: 0.4
Mus musculus [13]
  Time in flight: 114.8%

## Cc1nc(-c2cnn3c2n[n+]([O-])c2ccc(Cl)cc23)nn1C
[1]
  inhibition: 0%

## C/C(=N\C(=O)c1cnn2c1n[n+]([O-])c1ccc(Cl)cc12)N(C)C
[1]
  inhibition: 58.5%

## [O-][n+]1nc2c(-c3cnoc3)cnn2c2cc(Cl)ccc21
[1]
  inhibition: 66%

## CN1C(=O)CN=C(c2ccccc2)c2cc(Cl)ccc21 [DIAZEPAM]
Mus musculus [14]
  No. of crosses: 22
Mus musculus [15]
  No. of crosses: 28.5
Mus musculus [16]
  No. of crosses: 16.5
Mus musculus [17]
  No. of falls: 0.23
Mus musculus [18]
  No. of falls: 0.56
Mus musculus [19]
  No. of falls: 0.73
Mus musculus [20]
  No. of falls: 1.4
Mus musculus [21]
  Time in light: 95.5%
Mus musculus [22]
  Time in light: 144.9%
Mus musculus [23]
  Time in light: 211.1%

## [O-][n+]1nc2c(-c3cccs3)cnn2c2cc(Cl)ccc21
[6]
  pKi: 7.99
[1]
  inhibition: 82%
Mus musculus [24]
  Extension: 0%
Mus musculus [25]
  Extension: 0%
Mus musculus [26]
  Extension: 0%
Mus musculus [27]
  No. of crosses: 18.4
Mus musculus [28]
  No. of crosses: 15
Mus musculus [29]
  No. of crosses: 17.6
Mus musculus [30]
  Lethality: 20%
Mus musculus [31]
  No. of falls: 0.08
Mus musculus [32]
  Lethality: 18.2%
Mus musculus [33]
  Lethality: 8.3%
Mus musculus [34]
  No. of falls: 0
Mus musculus [35]
  No. of falls: 0.2
Mus musculus [36]
  Time in flight: 114.5%
Mus musculus [37]
  Time in flight: 88.9%
Mus musculus [38]
  Atttacks: 16.6%
Mus musculus [39]
  Atttacks: 12.5%
[7]
  GR: 1.54
Mus musculus [40]
  Time in flight: 122.2%
Mus musculus [41]
  Time in flight: 11.5%
Mus musculus [42]
  Atttacks: 10%
Mus musculus [43]
  No. of crosses: 20
